In ChEMBL document CHEMBL4680093 (J Med Chem, 2016):
Active and inactive are the calls of the source. The rule behind the calls is not given here.

Assays:
[1] = Reduction in HbA1c level in C57BL/6-Lep^ob (ob/ob) mouse at 300 mg/kg, po dosed once daily for 25 days relative to control; format: functional; design: scale not given: the % may be the effect or the level left; details: time 25 day
Summary of the method: (§1)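 Eight-week-old male ob/ob mice were dosed orally once daily for 25 days with vehicle (sterile water, 0.5% methylcellulose, 1% Tween80), test compound 20 mg/kg, metformin 300 mg/kg, or the combination. Baseline postprandial glucose and HbA1c were checked from tail-vein blood. Changes in HbA1c and non-fasting blood glucose were expressed relative to the vehicle group.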

[2] = tested on: Mus musculus; experiment: Reduction in nonfasting blood glucose level in C57BL/6-Lep^ob (ob/ob) mouse at 300 mg/kg, po dosed once daily for 25 days relative to control; format: functional, organism-based; details: time 25.0 day; summary of the method: as §1
[3] = tested on: Mus musculus; experiment: Improvement in lipid profile in C57BL/6-Lep^ob (ob/ob) mouse assessed as LDL cholesterol level at 300 mg/kg, po dosed once daily for 25 days (reference value: 30.3 +/- 0.8 mg/dl); format: functional; details: time 25 day
[4] = tested on: Mus musculus; experiment: Improvement in lipid profile in C57BL/6-Lep^ob (ob/ob) mouse assessed as total cholesterol level at 300 mg/kg, po dosed once daily for 25 days (reference value: 286.6 +/- 6.3 mg/dl); format: functional; details: time 25 day
[5] = tested on: Mus musculus; experiment: Improvement in lipid profile in C57BL/6-Lep^ob (ob/ob) mouse assessed as triglyceride level at 300 mg/kg, po dosed once daily for 25 days (reference value: 90.9 +/- 5.5 mg/dl); format: functional; details: time 25 day
[6] = Metabolic stability in mouse liver microsomes assessed as compound remaining after 30 mins; format: ADME, Microsome; details: read-out: Stabilty
[7] = In-vivo inhibition of 11beta-HSD1 activity in C57BL/6 mouse liver assessed as reduction in cortisone to-cortisol conversion at 10 mg/kg, po measured after 2 hrs by ELISA; format: functional; details: C57BL/6, Liver
[8] = In-vivo inhibition of 11beta-HSD1 activity in C57BL/6 mouse epididymal fat assessed as reduction in cortisone to-cortisol conversion at 10 mg/kg, po measured after 2 hrs by ELISA; format: functional; details: C57BL/6, Epididymal fat pad
Summary of the method: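 Male C57BL/6 mice dosed orally once at 3, 10 or 30 mg/kg in sterile water containing 0.5% methylcellulose and 1% Tween80, then sacrificed at 2 or 6 h. Liver and epididymal fat pads incubated ex vivo in culture medium containing cortisone. Cortisol formed was measured by ELISA and reported as % inhibition versus vehicle.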

[9] = Reduction in HbA1c in patient with type 2 diabetes exhibiting inadequate glycemic control with metformin alone dosed for 12 weeks during phase 2 trial; format: functional, Homo sapiens; design: scale not given: the % may be the effect or the level left
[10] = Reduction in fasting plasma glucose in patient with type 2 diabetes exhibiting inadequate glycemic control with metformin alone dosed for 12 weeks during phase 2 trial; format: functional, Homo sapiens
[11] = Reduction in HOMA-IR in patient with type 2 diabetes exhibiting inadequate glycemic control with metformin alone dosed for 12 weeks during phase 2 trial; format: functional, Homo sapiens; design: scale not given: the % may be the effect or the level left
[12] = molecular target: T1, Cytochrome P450 1A2 (Homo sapiens, UniProt P05177); experiment: Inhibition of CYP1A2 in pooled human liver microsomes using phenacetin as substrate in presence of NADPH incubated for 10 mins by LC-MS/MS analysis
T1 sequence (P05177 whole entry): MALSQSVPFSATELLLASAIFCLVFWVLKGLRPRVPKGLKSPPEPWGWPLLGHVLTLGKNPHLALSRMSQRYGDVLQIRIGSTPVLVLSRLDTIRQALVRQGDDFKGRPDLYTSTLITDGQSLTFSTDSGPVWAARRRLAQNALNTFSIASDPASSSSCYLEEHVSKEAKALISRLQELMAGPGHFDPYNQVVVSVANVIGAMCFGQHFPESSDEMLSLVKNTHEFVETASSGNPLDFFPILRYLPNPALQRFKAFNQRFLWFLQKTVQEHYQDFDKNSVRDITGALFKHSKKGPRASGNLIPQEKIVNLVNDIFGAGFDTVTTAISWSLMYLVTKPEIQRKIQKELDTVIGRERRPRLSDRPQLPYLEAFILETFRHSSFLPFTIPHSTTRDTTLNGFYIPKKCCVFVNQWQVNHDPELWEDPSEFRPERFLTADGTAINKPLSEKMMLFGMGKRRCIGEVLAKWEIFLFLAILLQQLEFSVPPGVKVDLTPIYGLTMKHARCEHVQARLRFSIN

[13] = molecular target: Cytochrome P450 2C9 (Homo sapiens, UniProt P11712); experiment: Inhibition of CYP2C9 in pooled human liver microsomes using diclofenac as substrate in presence of NADPH incubated for 10 mins by LC-MS/MS analysis
Chain of Cytochrome P450 2C9 (P11712 whole entry): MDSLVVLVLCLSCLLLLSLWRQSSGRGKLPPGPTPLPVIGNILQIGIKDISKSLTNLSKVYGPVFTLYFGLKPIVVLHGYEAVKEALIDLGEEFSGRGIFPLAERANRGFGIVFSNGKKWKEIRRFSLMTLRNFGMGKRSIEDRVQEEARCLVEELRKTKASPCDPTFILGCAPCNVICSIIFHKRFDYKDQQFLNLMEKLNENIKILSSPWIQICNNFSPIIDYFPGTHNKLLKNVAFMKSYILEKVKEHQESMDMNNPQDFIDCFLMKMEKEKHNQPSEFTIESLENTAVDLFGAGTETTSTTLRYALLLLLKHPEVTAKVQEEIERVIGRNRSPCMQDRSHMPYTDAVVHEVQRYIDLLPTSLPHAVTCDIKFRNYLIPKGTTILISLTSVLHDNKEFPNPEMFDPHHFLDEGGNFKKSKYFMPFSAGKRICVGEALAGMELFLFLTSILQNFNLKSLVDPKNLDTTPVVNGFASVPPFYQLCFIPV

[14] = molecular target: Cytochrome P450 2C19 (Homo sapiens, UniProt P33261); experiment: Inhibition of CYP2C19 in pooled human liver microsomes using mephenytoin as substrate in presence of NADPH incubated for 10 mins by LC-MS/MS analysis
Chain of Cytochrome P450 2C19 (P33261 whole entry): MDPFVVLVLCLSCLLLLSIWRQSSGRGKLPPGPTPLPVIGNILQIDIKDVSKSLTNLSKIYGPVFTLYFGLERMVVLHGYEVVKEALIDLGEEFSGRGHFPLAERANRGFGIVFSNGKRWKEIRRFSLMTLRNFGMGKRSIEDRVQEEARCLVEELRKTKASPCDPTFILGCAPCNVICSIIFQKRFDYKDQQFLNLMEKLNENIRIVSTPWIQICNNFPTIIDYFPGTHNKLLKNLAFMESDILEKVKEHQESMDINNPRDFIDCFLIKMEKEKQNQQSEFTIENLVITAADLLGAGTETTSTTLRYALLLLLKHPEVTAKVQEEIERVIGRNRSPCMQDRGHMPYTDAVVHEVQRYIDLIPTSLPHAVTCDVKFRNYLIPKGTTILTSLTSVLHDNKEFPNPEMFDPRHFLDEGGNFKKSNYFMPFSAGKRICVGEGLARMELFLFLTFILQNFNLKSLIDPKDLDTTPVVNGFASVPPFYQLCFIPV

[15] = molecular target: Cytochrome P450 2D6 (Homo sapiens, UniProt P10635); experiment: Inhibition of CYP2D6 in pooled human liver microsomes using dextromethorphan as substrate in presence of NADPH incubated for 10 mins by LC-MS/MS analysis
Chain of Cytochrome P450 2D6 (P10635 whole entry): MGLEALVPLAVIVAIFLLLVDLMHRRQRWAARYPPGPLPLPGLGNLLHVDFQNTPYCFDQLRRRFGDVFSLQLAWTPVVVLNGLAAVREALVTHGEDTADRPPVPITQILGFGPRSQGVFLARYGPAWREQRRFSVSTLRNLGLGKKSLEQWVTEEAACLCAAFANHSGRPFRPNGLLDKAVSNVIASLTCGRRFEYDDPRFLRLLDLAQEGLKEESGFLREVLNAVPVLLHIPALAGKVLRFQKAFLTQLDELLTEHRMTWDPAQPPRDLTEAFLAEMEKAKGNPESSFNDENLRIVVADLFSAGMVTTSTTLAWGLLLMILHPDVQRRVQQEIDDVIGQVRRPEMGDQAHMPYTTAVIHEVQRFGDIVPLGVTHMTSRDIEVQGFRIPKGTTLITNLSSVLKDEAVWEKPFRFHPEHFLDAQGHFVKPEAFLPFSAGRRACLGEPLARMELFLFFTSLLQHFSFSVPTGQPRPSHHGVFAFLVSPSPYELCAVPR

[16] = molecular target: Cytochrome P450 3A4 (Homo sapiens, UniProt P08684); experiment: Inhibition of CYP3A4 in pooled human liver microsomes using midazolam as substrate in presence of NADPH incubated for 10 mins by LC-MS/MS analysis
Chain of Cytochrome P450 3A4 (P08684 whole entry): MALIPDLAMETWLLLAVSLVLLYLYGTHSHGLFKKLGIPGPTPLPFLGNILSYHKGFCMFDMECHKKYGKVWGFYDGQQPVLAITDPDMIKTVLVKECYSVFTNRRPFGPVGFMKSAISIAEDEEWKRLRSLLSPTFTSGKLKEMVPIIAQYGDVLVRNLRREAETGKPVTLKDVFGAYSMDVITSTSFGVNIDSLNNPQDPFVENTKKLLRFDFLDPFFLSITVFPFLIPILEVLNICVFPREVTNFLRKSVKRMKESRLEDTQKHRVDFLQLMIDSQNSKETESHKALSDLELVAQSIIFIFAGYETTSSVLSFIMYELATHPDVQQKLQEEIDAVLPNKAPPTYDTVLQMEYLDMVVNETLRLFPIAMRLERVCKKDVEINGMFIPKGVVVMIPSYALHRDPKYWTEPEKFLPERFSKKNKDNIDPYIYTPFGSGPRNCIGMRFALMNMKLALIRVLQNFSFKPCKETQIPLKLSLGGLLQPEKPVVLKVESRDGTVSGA

[17] = molecular target: T2, Nuclear receptor subfamily 1 group I member 2 (Homo sapiens, UniProt O75469); experiment: Activation of PXR (unknown origin) at 10 uM relative to rifampicin; format: ADME
T2 sequence (O75469 whole entry): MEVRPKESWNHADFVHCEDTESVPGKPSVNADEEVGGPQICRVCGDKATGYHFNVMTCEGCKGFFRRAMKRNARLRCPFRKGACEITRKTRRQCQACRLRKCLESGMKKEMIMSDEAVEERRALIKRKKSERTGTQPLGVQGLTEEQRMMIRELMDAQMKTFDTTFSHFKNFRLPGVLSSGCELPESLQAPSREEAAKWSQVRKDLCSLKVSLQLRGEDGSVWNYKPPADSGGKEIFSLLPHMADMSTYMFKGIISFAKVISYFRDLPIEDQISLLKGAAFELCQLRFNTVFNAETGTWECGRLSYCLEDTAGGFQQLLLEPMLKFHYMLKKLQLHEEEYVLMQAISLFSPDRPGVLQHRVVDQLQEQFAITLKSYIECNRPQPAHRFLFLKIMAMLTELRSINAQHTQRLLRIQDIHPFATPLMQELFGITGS

[18] = molecular target: 11-beta-hydroxysteroid dehydrogenase 1 (Homo sapiens, UniProt P28845); experiment: Inhibition of human 11beta-HSD1 expressed in HEK293 cells using cortisone by ELISA
Chain of 11-beta-hydroxysteroid dehydrogenase 1 (P28845 whole entry): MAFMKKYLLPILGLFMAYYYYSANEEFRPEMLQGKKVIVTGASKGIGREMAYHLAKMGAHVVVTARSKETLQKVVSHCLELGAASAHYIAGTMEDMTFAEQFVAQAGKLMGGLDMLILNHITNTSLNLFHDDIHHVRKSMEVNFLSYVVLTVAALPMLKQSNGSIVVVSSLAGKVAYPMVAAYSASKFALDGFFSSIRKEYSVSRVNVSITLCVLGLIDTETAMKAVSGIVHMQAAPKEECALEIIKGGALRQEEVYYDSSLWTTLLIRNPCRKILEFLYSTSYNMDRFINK

| Compound | remaining at 0.5 h [6] | inhibition in vivo at 10 mg/kg [7] | inhibition in vivo at 10 mg/kg [8] | further results |
| --- | --- | --- | --- | --- |
| CN(C)C(=N)NC(=N)N [METFORMIN] | – | – | – | Activity [1]: 0.7%; Activity [2]: inactive; Activity [3]: 23.9 mg/dL; Activity [4]: 252.6 mg/dL; Activity [5]: 99.9 mg/dL |
| C[C@@H]1CN(c2cc(F)c(S(C)(=O)=O)cc2F)CCN1c1nccc(C(=O)NC2C3CC4CC2CC(O)(C4)C3)n1 (stereo partly specified) | 92% | 80% | 85% | – |
| C[C@@H]1CN(c2ccc(Cl)cc2)CCN1c1nccc(C(=O)NC2C3CC4CC2CC(O)(C4)C3)n1 (stereo partly specified) | 78% | – | – | – |
| O=C(NC1CCCCC1)[C@H]1CCCN(S(=O)(=O)c2cccc(Cl)c2)C1 | – | – | – | Activity [9]: 0.6%; Activity [10]: 24 mg/dL; Activity [11]: 24% |
| C[C@@H]1CN(c2ccc(C#N)cc2)CCN1c1nccc(C(=O)NC2C3CC4CC2CC(O)(C4)C3)n1 (stereo partly specified) | 86% | 6% | 12% | – |
| C[C@@H]1CN(c2ccc(C(N)=O)nc2)CCN1c1cccc(C(=O)NC2C3CC4CC2CC(O)(C4)C3)n1 (stereo partly specified) | 23% | – | – | – |
| Cc1cc(S(C)(=O)=O)ccc1N1CCN(c2nccc(C(=O)NC3C4CC5CC3CC(O)(C5)C4)n2)[C@H](C)C1 (stereo partly specified) | 90% | 64% | 77% | – |
| CCS(=O)(=O)c1ccc(N2CCN(c3nccc(C(=O)NC4C5CC6CC4CC(O)(C6)C5)n3)[C@H](C)C2)c(F)c1 (stereo partly specified) | 91% | 79% | 82% | – |
| C[C@@H]1CN(c2ccc(S(C)(=O)=O)cc2)CCN1c1cccc(C(=O)NC2C3CC4CC2CC(O)(C4)C3)n1 (stereo partly specified) | 97% | 70% | 86% | IC50 [12]: > 10 µM; IC50 [13]: > 10 µM; IC50 [14]: 3.7 µM; IC50 [15]: > 10 µM; IC50 [16]: 0.97 µM; Activity [17]: 32.7%; IC50 [18]: 0.0031 µM |
| C[C@@H]1CN(c2ccc(C(=O)O)cc2)CCN1c1cccc(C(=O)NC2C3CC4CC2CC(O)(C4)C3)n1 (stereo partly specified) | 71% | – | – | – |
| C[C@@H]1CN(c2ccc(C(F)(F)F)cc2)CCN1c1nccc(C(=O)NC2C3CC4CC2CC(O)(C4)C3)n1 (stereo partly specified) | 90% | – | – | – |
| C[C@@H]1CN(c2ccc(F)cc2)CCN1c1nccc(C(=O)NC2C3CC4CC2CC(O)(C4)C3)n1 (stereo partly specified) | 82% | – | – | – |
| C[C@@H]1CN(c2ccc(C(C)(C)O)nc2)CCN1c1cccc(C(=O)NC2C3CC4CC2CC(O)(C4)C3)n1 (stereo partly specified) | 76% | 63% | 87% | – |
| C[C@@H]1CN(c2ccc(C(N)=O)cc2)CCN1c1cccc(C(=O)NC2C3CC4CC2CC(O)(C4)C3)n1 (stereo partly specified) | 57% | 0% | 26% | – |
| CNC(=O)c1ccc(N2CCN(c3cccc(C(=O)NC4C5CC6CC4CC(O)(C6)C5)n3)[C@H](C)C2)cn1 (stereo partly specified) | 66% | 52% | 85% | IC50 [12]: > 10 µM; IC50 [13]: > 10 µM; IC50 [14]: 0.7 µM; IC50 [15]: > 10 µM; IC50 [16]: > 10 µM |
| C[C@@H]1CN(c2ccc(C(C)(C)O)cc2)CCN1c1nccc(C(=O)NC2C3CC4CC2CC(O)(C4)C3)n1 (stereo partly specified) | 99% | 32% | 46% | – |
| CNC(=O)c1ccc(N2CCN(c3cccc(C(=O)NC4C5CC6CC4CC(O)(C6)C5)n3)[C@H](C)C2)cc1 (stereo partly specified) | 61% | 0% | 34% | – |
| C[C@@H]1CN(c2ccc(C(C)(C)O)cc2F)CCN1c1nccc(C(=O)NC2C3CC4CC2CC(O)(C4)C3)n1 (stereo partly specified) | 98% | 43% | 74% | – |
| C[C@@H]1CN(c2ccc(S(N)(=O)=O)cc2)CCN1c1cccc(C(=O)NC2C3CC4CC2CC(O)(C4)C3)n1 (stereo partly specified) | 65% | 0% | 11% | – |
| C[C@@H]1CN(c2ccc(S(C)(=O)=O)cc2Cl)CCN1c1nccc(C(=O)NC2C3CC4CC2CC(O)(C4)C3)n1 (stereo partly specified) | 96% | 77% | 82% | – |
| CNS(=O)(=O)c1ccc(N2CCN(c3cccc(C(=O)NC4C5CC6CC4CC(O)(C6)C5)n3)[C@H](C)C2)cc1 (stereo partly specified) | 83% | 12% | 33% | – |
| C[C@@H]1CN(c2c(F)cc(S(C)(=O)=O)cc2F)CCN1c1nccc(C(=O)NC2C3CC4CC2CC(O)(C4)C3)n1 (stereo partly specified) | 95% | – | – | – |
| C[C@@H]1CN(c2ccc(S(C)(=O)=O)cc2)CCN1c1nccc(C(=O)NC2C3CC4CC2CC(O)(C4)C3)n1 (stereo partly specified) | 92% | 48% | 81% | IC50 [12]: > 10 µM; IC50 [13]: > 10 µM; IC50 [14]: > 10 µM; IC50 [15]: > 10 µM; IC50 [16]: > 10 µM |
